ChEMBL document CHEMBL1152538, “Synthesis and biological evaluation of asymmetric gramicidin S analogues containing modified D-phenylalanine residues” (Bioorg Med Chem, 2009)
In brackets after ≈: the same amount, converted by molar mass. Where a SMILES comes first, the peptide text is derived from it. [ ]: non-standard residue; d: D form. Orn = NCCC[C@H](N)C(=O)O

Legend:
Staphylococcus aureus [1] = experiment: Antibacterial activity against Staphylococcus aureus 7323 after 24 to 96 hrs by well microplate assay; type: functional
Method in brief: (§1)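 Strains were kept at -70 °C, grown at 30 °C on sheep-blood Columbia agar, and suspended in saline to OD595 0.1, then diluted 10×. Inoculum was added at 2 µL per 100 µL Nutrient Broth with yeast extract (2 g/400 mL). Peptide stocks were 4 g/L in ethanol, diluted to 1000 mg/L in water, then twofold in broth (64–1 mg/L). Plates were held at 30 °C for 24–96 h. MIC was the lowest concentration inhibiting growth.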

Staphylococcus aureus [2] = experiment: Antibacterial activity against Staphylococcus aureus 7388 after 24 to 96 hrs by well microplate assay; type: functional; method in brief: as §1
Enterococcus faecalis = experiment: Antibacterial activity against Enterococcus faecalis 1131 after 24 to 96 hrs by well microplate assay; type: functional; method in brief: as §1
Escherichia coli = experiment: Antibacterial activity against Escherichia coli ATCC 25922 after 24 to 96 hrs by well microplate assay; type: functional; method in brief: as §1
Pseudomonas aeruginosa [3] = experiment: Antibacterial activity against Pseudomonas aeruginosa AK1 after 24 to 96 hrs by well microplate assay; type: functional; method in brief: as §1
Pseudomonas aeruginosa [4] = experiment: Antibacterial activity against Pseudomonas aeruginosa ATCC 19582 after 24 to 96 hrs by well microplate assay; type: functional; method in brief: as §1
Streptococcus mitis [5] = experiment: Antibacterial activity against Streptococcus mitis BMS after 24 to 96 hrs by well microplate assay; type: functional; method in brief: as §1
Streptococcus mitis [6] = experiment: Antibacterial activity against Streptococcus mitis ATCC 33399 after 24 to 96 hrs by well microplate assay; type: functional; method in brief: as §1
[7] = Cytotoxicity against human erythrocytes assessed as hemolysis after 4 hrs by twofold dilution assay; type: cell-based; details: Erythrocyte
Method in brief: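 Heparinised blood was spun at 1000g and 10 °C, and erythrocytes were washed three times in 0.85% saline and diluted to 1/25 packed volume. Peptide stocks were 1.5 mM in 30% DMSO/0.5 mM saline, sonicated if suspended, and twofold serially diluted in saline in triplicate rows. 1% Triton-X served as the lysis reference. Cells were incubated at 37 °C for 4 h and centrifuged, and the supernatant was read at A405 for % hemolysis.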

[8] = Cytotoxicity against human erythrocytes assessed as hemolysis at 12 uM after 4 hrs by twofold dilution assay; type: cell-based, Erythrocyte; details: read-out: Activity
Method in brief: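 Freshly drawn heparinised blood was spun at 1000g and 10 °C. The erythrocytes were washed three times in 0.85% saline and diluted to 1/25 packed cell volume. Peptide stock was 1.5 mM in 30% DMSO/saline, sonicated if needed, and serially twofold diluted in saline across 10 wells, with 1% Triton-X as reference. Plates were held at 37 °C for 4 h, then centrifuged, and hemolysis percentage was read from supernatant A405.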

[9] = system: coagulase-negative Staphylococcus; experiment: Antibacterial activity against coagulase-negative Staphylococcus CNS 5277 after 24 to 96 hrs by well microplate assay
[10] = system: coagulase-negative Staphylococcus; experiment: Antibacterial activity against coagulase-negative Staphylococcus CNS 5115 after 24 to 96 hrs by well microplate assay
[11] = system: coagulase-negative Staphylococcus; experiment: Antibacterial activity against coagulase-negative Staphylococcus CNS 7368 after 24 to 96 hrs by well microplate assay

Question: Which MIC (Staphylococcus aureus [1]) does the source give for `CC(C)C[C@@H]1NC(=O)[C@H](CCCN)NC(=O)[C@H](C(C)C)NC(=O)[C@@H]2CCCN2C(=O)[C@@H](Cc2ccccc2)NC(=O)[C@H](CC(C)C)NC(=O)[C@H](CCCN)NC(=O)[C@H](C(C)C)NC(=O)[C@@H]2CCCN2C(=O)[C@@H](Cc2ccccc2)NC1=O` [GRAMICIDIN S] (cyclo(L[dF]PV[Orn]L[dF]PV[Orn])) here?
Answer: 8 µg/mL (≈ 7.01 µM)

Question: What about the MIC (Staphylococcus aureus [2]) of the same compound?
Answer: 8 µg/mL (≈ 7.01 µM)

Question: And the MIC (Enterococcus faecalis)?
Answer: 16 µg/mL (≈ 14 µM)

Question: And the MIC (Escherichia coli)?
Answer: 32 µg/mL (≈ 28 µM)

Question: What about the MIC (Pseudomonas aeruginosa [3]) of the same compound?
Answer: 64 µg/mL (≈ 56.1 µM)

Question: What about the MIC (Pseudomonas aeruginosa [4]) of the same compound?
Answer: 8 µg/mL (≈ 7.01 µM)

Question: And the MIC (Streptococcus mitis [5])?
Answer: 8 µg/mL (≈ 7.01 µM)

Question: What about the MIC (Streptococcus mitis [6]) of the same compound?
Answer: 4 µg/mL (≈ 3.5 µM)

Question: And the EC50 [7]?
Answer: 11.7 µM

Question: What about the hemolysis at 4 h, 12 µM [8] of the same compound?
Answer: 50%

Question: What about the MIC [9] of the same compound?
Answer: 16 µg/mL (≈ 14 µM)

Question: And the MIC [10]?
Answer: 16 µg/mL (≈ 14 µM)

Question: And the MIC [11]?
Answer: 8 µg/mL (≈ 7.01 µM)
